For data set [1], the species on record is Homo sapiens. The data set is described as follows: In vitro protein binding in human serum at 5 ug/ml. The format is ADME. In a few lines:
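Samples were incubated 30 min at room temperature, then ultrafiltered through a 30 000 MW cutoff device at 2000g for 25 min at room temperature. Free drug in the filtrate was quantified by HPLC.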

For data set [2], the species on record is Homo sapiens. The data set is described as follows: Inhibition of interleukin-2 (IL-2) synthesis in human whole blood stimulated by PMA/ionomycin. The format is functional. In outline:
(§1)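 Heparinized human whole blood was added to serially diluted compound and stimulated with a PMA (50 ng/mL) plus ionomycin mixture. After 24 h, plasma was collected by centrifugation and IL-2 was measured by in-house ELISA.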

Data set [3] in a line: Maximum concentration in rat at 4 mpk upon peroral administration. The format is ADME, organism-based. Also on record: dose 4 mpk, route oral. The settings on record: in vivo, po, 4 mg/kg.
A short description of data set [4]: Oral bioavailability in rat (dose 4 mg/kg). The format is ADME, organism-based. The conditions noted are these: in vivo.
Data set [5] in a line: Area under curve in rat at 4 mpk upon peroral administration. It is filed as ADME, organism-based. The settings on record: in vivo, po, 4 mg/kg.
Data set [6] is described as follows: Half-life in rat at 4 mpk upon peroral administration. The settings on record: in vivo, po, 4 mg/kg. The format is ADME, organism-based.
A short description of data set [7]: Bronchoalveolar lavages was collected after 6 hr in an ascaris-induced nonhuman primate model of asthma at 30 mg/kg dose (for eotaxin). The format is functional. In outline: (§2)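 Ascaris-induced asthma model in nonhuman primates. Dosing by oral gavage at -26, -2 and +22 h relative to antigen inhalation. Bronchoalveolar lavage was taken at day -5 (baseline), at +6 h for IL-5, IL-8 and eotaxin, and at +48 h for eosinophil influx. Data are mean percentage inhibition versus crossover vehicle control, with paired t-test.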

A short description of data set [8]: Bronchoalveolar lavages was collected after 6 hr in an ascaris-induced nonhuman primate model of asthma at 30 mg/kg dose (for IL-8). The format is functional. In outline: as §2
Data set [9] is described as follows: Resistance evaluated in an ascaris-induced nonhuman primate model of asthma after 6 hour at 30 mg/kg dose. It is filed as functional. In a few lines:
(§3)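 Antigen (Ascaris) inhalation challenge in nonhuman primates, with oral gavage dosing at -26, -2 and +22 h relative to inhalation. Respiratory system resistance was measured at baseline, at +10 min (immediate response) and at +6 h (late phase). Data are mean percentage inhibition versus crossover vehicle control, with paired t-test.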

Data set [10] in a line: Bronchoalveolar lavages was collected after 48 hr in an ascaris-induced nonhuman primate model of asthma (for eosinophil influx, eos) at 25 mg/kg dose. It is filed as functional. The settings on record: dose 30 mg/kg; in the assay text read “30 mg/kg” for “25 mg/kg”. In outline:
as §2

Data set [11] in a line: Resistance evaluated in an ascaris-induced nonhuman primate model of asthma after 10 min at 30 mg/kg dose. It is filed as functional. In outline: as §3
The nature of data set [12]: Bronchoalveolar lavages was collected after 6 hr in an ascaris-induced nonhuman primate model of asthma at 30 mg/kg dose (for IL-5). The format is functional. In a few lines:
as §2

The species entered for data set [13] is Homo sapiens. The data set can be described thus: Tested for interleukin-2 (IL-2) synthesis inhibition in human whole blood stimulated by PMA/ionomycin. The format is functional. In a few lines: as §1
Data set [14] is described as follows: Bronchoalveolar lavages was collected after 6 hr in an ascaris-induced nonhuman primate model of asthma at 25 mg/kg dose (for eotaxin). It is filed as functional. In a few lines: as §2
Data set [15] is described as follows: Bronchoalveolar lavages was collected after 48 hr (for eosinophil influx, eos) at 25 mg/kg dose. It is filed as functional. In a few lines: as §2
A short description of data set [16]: Bronchoalveolar lavages was collected after 6 hr in an ascaris-induced nonhuman primate model of asthma at 25 mg/kg dose (for IL-5). It is filed as functional. In outline:
as §2

Data set [17] in a line: Resistance evaluated in an ascaris-induced nonhuman primate model of asthma after 6 hour at 25 mg/kg dose. It is filed as functional. In outline: as §3
Data set [18] is described as follows: Inhibition of eosinophil influx in bronchoalveolar lavage after 48 hr at 1 mg/kg dose.
Data set [19] can be described thus: Resistance evaluated in an ascaris-induced nonhuman primate model of asthma after 10 min at 1 mg/kg dose. The format is functional. In a few lines: as §3
A short description of data set [20]: Bronchoalveolar lavages was collected after 6 hr in an ascaris-induced nonhuman primate model of asthma at 1 mg/kg dose (for IL-8). It is filed as functional. In a few lines: as §2
The nature of data set [21]: Bronchoalveolar lavages was collected after 6 hr in an ascaris-induced nonhuman primate model of asthma at 1 mg/kg dose (for IL-5). It is filed as functional. In outline:
as §2

Data set [22] can be described thus: Resistance evaluated in an ascaris-induced nonhuman primate model of asthma after 6 hour at 1 mg/kg dose. It is filed as functional. In outline:
as §3

Data set [23] in a line: Bronchoalveolar lavages was collected after 6 hr in an ascaris-induced nonhuman primate model of asthma at 1 mg/kg dose (for eotaxin). The format is functional. In outline: as §2

Broadly, the IC50 is the concentration at which inhibition is half-maximal. `O=C(Nc1ccc(-n2nc(C(F)(F)F)cc2C(F)(F)F)cc1)c1ccc(Cl)cc1`: the Binding in the data set filed under Homo sapiens [1] came out at 99.9%. The compound further came in with a half-maximal inhibitory concentration (IC50) in the data set filed under Homo sapiens [2] of 6030 nM.

As to `O=C(Nc1ccc(-n2nc(C(F)(F)F)cc2C(F)(F)F)cc1)c1cc(F)ccc1F`, the Binding in the data set listed under Homo sapiens [1] stood at 99.9%. The IC50 in the data set listed under Homo sapiens [2] amounted to 372 nM.

Usually Cmax stands for the peak of the concentration-time curve. One may read the bioavailability as dose-corrected exposure relative to a reference, in per cent. Higher therefore signals good availability. Usually AUC stands for the area under the concentration-time curve, a measure of exposure. Higher therefore signals more exposure. In general, half-life refers to the time in which the quantity being followed falls by half. Consider `CSc1cc(C(F)(F)F)nn1-c1ccc(NC(=O)c2ccncc2F)cc1`, for which, in data set [3], the highest level (Cmax) was 870 ng/mL. In data set [4], the bioavailability worked out at 63%. Also, the area under the curve (AUC) in [5] turned out to be 7790 ng·h/mL. Further, in the data set listed under Homo sapiens [2], it took 944 nM to reach half-maximal inhibition (IC50). Besides, the half-life in data set [6] was 5.2 h.

As to `Cc1noc(C)c1C(=O)Nc1ccc(-n2nc(C(F)(F)F)cc2C(F)(F)F)cc1`, in the data set filed under Homo sapiens [1], the Binding was found to be 99.6%. Also, it took 1980 nM to reach half-maximal inhibition in the data set filed under Homo sapiens [2] (IC50).

In data set [3], `N#Cc1cc(C(F)(F)F)nn1-c1ccc(NC(=O)c2ccccc2F)cc1` showed a Cmax of 280 ng/mL. This compound also had a bioavailability in data set [4] of 31%. In addition, the AUC in [5] stood at 3240 ng·h/mL. Also, the IC50 in the data set filed under Homo sapiens [2] is 304 nM. Moreover, the half-life in [6] was 6.2 h.

As to `O=C(Nc1ccc(-n2nc(C(F)(F)F)cc2[N+](=O)[O-])cc1)c1ccncc1F`, the peak concentration (Cmax) in [3] is 220 ng/mL. Besides, in data set [4], the bioavailability was found to be 18%. This compound also returned an AUC in data set [5] of 310 ng·h/mL. In the data set listed under Homo sapiens [2], the IC50 came out at 440 nM. For the same compound, the half-life in data set [6] was 1.7 h.

In the data set listed under Homo sapiens [1], `O=C(Nc1ccc(-n2nc(C(F)(F)F)cc2C(F)(F)F)cc1)c1ccccc1Cl` yielded a Binding of 99.9%. This compound also came in with an IC50 in the data set filed under Homo sapiens [2] of 914 nM.

On to `O=C(Nc1ccc(-n2nc(C(F)(F)F)cc2C(F)(F)F)cc1)c1cccc(F)c1F`, for which the Binding in the data set filed under Homo sapiens [1] was 99.9%. The same compound registered an IC50 in the data set filed under Homo sapiens [2] of 405 nM.

On to `O=C(Nc1ccc(-n2nc(C(F)(F)F)cc2C(F)(F)F)cc1)c1ccncc1F`, for which, in the data set listed under Homo sapiens [1], the Binding worked out at 99.7%. Further, 496 nM corresponded to half-maximal inhibition in the data set listed under Homo sapiens [2] (IC50).

Regarding `O=C(Nc1ccc(-n2nc(C(F)(F)F)cc2C(F)(F)F)cc1)c1cc(F)cc(F)c1F`, the Binding in the data set listed under Homo sapiens [1] is listed as 99.9%. This compound yielded an IC50 in the data set listed under Homo sapiens [2] of 1470 nM.

One may read the inhibition as the change of the read-out against control, counted positive when it falls. In the case of `O=C(Nc1ccc(-n2nc(C(F)(F)F)cc2OC(F)F)cc1)c1ccncc1F`, the highest level in data set [3] (Cmax) was 610 ng/mL. Besides, the inhibition in data set [7] came out at 56%; in [8], 69%; in [9], 69%; in [10] it was 185%; in data set [11], 61%; in data set [12], 73%. The compound further showed a bioavailability in data set [4] of 74%. Besides, the exposure (AUC) in data set [5] came out at 7750 ng·h/mL. In the data set filed under Homo sapiens [2], this compound returned a 50% inhibitory concentration (IC50) of 182 nM. Moreover, in data set [6], the half-life is 6.8 h.

In turn, `COc1cc(C(F)(F)F)nn1-c1ccc(NC(=O)c2ccncc2F)cc1` gave a Cmax in data set [3] of 1480 ng/mL. Also, in [4], the bioavailability was determined as 68%. The compound further registered an AUC in data set [5] of 3050 ng·h/mL. Also, in the data set filed under Homo sapiens [2], the IC50 amounted to 261 nM. This compound also showed a half-life in [6] of 1 h.

For the compound `Cc1nnsc1C(=O)Nc1ccc(-n2nc(C(F)(F)F)cc2C(F)(F)F)cc1`, in the data set filed under Homo sapiens [1], the Binding was determined as 99.8%. Moreover, the midpoint of inhibition in the data set listed under Homo sapiens [2], the IC50, lay at 1740 nM.

As to `O=C(Nc1ccc(-n2[nH]c(C(F)(F)F)cc2=O)cc1)c1ccncc1F`, in the data set filed under Homo sapiens [13], the inhibition is reported as 16%.

Take `N#Cc1cc(C(F)(F)F)nn1-c1ccc(NC(=O)c2ccncc2F)cc1`: in data set [3], the concentration peaked (Cmax) at 1090 ng/mL. The bioavailability in [4] came out at 78%. In addition, the exposure (AUC) in data set [5] was 10900 ng·h/mL. For the same compound, in the data set filed under Homo sapiens [2], it took 240 nM to reach half-maximal inhibition (IC50). In addition, the half-life in data set [6] was 4.3 h.

`CC(=O)c1cc(C(F)(F)F)nn1-c1ccc(NC(=O)c2ccccc2F)cc1` came in with a peak concentration (Cmax) in data set [3] of 120 ng/mL. Besides, the bioavailability in [4] worked out at 5%. This compound had an AUC in data set [5] of 1110 ng·h/mL. Further, the IC50 in the data set listed under Homo sapiens [2] amounted to 1580 nM.

In turn, `O=C(Nc1ccc(-n2nc(C(F)(F)F)cc2Cl)cc1)c1ccncc1F` yielded a peak concentration (Cmax) in data set [3] of 780 ng/mL. In addition, in data set [4], the bioavailability stood at 79%. In [5], this compound came in with an area under the curve (AUC) of 11000 ng·h/mL. In addition, in the data set filed under Homo sapiens [2], the IC50 worked out at 158 nM. In data set [6], this compound gave a half-life of 4.8 h.

With `O=C(Nc1ccc(-n2nc(C(F)(F)F)cc2C(F)(F)F)cc1)c1ccccc1F`, the Binding in the data set filed under Homo sapiens [1] is given as 99.9%. In the data set filed under Homo sapiens [2], this compound yielded a concentration for half-maximal inhibition (IC50) of 2270 nM.

The compound `O=C(Nc1ccc(-n2nc(C(F)(F)F)cc2Br)cc1)c1ccncc1F` came in with a Cmax in data set [3] of 1040 ng/mL. In [4], this compound displayed a bioavailability of 94%. In addition, in data set [5], the AUC stood at 16400 ng·h/mL. In the data set listed under Homo sapiens [2], this compound showed an IC50 of 288 nM. In data set [6], this compound had a half-life of 7.2 h.

In the case of `COc1cc(C(F)(F)F)nn1-c1ccc(NC(=O)c2ccccc2F)cc1`, in [3], the Cmax worked out at 70 ng/mL. The same compound gave a bioavailability in [4] of 26%. Further, the AUC in [5] worked out at 970 ng·h/mL. In the data set listed under Homo sapiens [2], the 50% inhibitory concentration (IC50) turned out to be 570 nM.

Take `O=C(Nc1ccc(-n2nc(C(F)(F)F)cc2C(F)(F)F)cc1)c1ccncc1`: the Binding in the data set filed under Homo sapiens [1] stood at 99.7%. Also, the half-maximal inhibitory concentration (IC50) in the data set listed under Homo sapiens [2] was found to be 701 nM.

Turning to `C/C=C/C[C@@H](C)[C@@H](O)[C@H]1C(=O)N[C@@H](CC)C(=O)N(C)CC(=O)N(C)[C@@H](CC(C)C)C(=O)N[C@@H](C(C)C)C(=O)N(C)[C@@H](CC(C)C)C(=O)N[C@@H](C)C(=O)N[C@H](C)C(=O)N(C)[C@@H](CC(C)C)C(=O)N(C)[C@@H](CC(C)C)C(=O)N(C)[C@@H](C(C)C)C(=O)N1C` [CYCLOSPORINE], the inhibition was determined as 62% in [14], 137% in data set [15], 92% in data set [16] and 90% in [17].

Turning to `C[C@]12C=CC(=O)C=C1CC[C@@H]1[C@@H]2[C@@H](O)C[C@@]2(C)[C@H]1CC[C@]2(O)C(=O)CO` [PREDNISOLONE], the inhibition was determined as 106% in [18]; 24% in [19]; 9% in data set [20]; 94% in data set [21]; 57% in [22]; 67% in data set [23].
